Assay results: ChEMBL document CHEMBL4342512, “Discovery of [1,2,4]Triazolo[1,5-a]pyridine Derivatives as Potent and Orally Bioavailable RORγt Inverse Agonists” (ACS Med Chem Lett, 2020)
≈ marks a conversion by molar mass, not a printed value.

What was measured:
[1] = Metabolic stability in human liver microsomes assessed as intrinsic clearance; type: ADME, Microsome
[2] = Metabolic stability in mouse liver microsomes assessed as intrinsic clearance; type: ADME, Microsome
[3] = Protein binding in human plasma; type: ADME, cell-free; conditions: read-out: PPB (converted)
Outline: (§1)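 Plasma protein binding was determined in human or mouse plasma.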

[4] = Protein binding in mouse plasma; type: ADME, cell-free; conditions: read-out: PPB (converted); outline: as §1
[5] = Solubility of compound in aqueous medium at pH 6.8; type: physicochemical
Outline: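 Solubility was measured in the second fluid of the Japanese Pharmacopoeia Disintegration Test (pH 6.8).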

[6] = Apparent permeability across apical to basolateral side in human Caco2 cells; type: ADME, cell-based; conditions: Caco-2
Outline: (§2)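 Bidirectional permeability was measured in the apical-to-basolateral and basolateral-to-apical directions.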

[7] = Apparent permeability across basolateral to apical side in human Caco2 cells; type: ADME, cell-based; conditions: Caco-2; outline: as §2
[8] = Bioavailability in mouse at 2 umol/kg, po and 1 umol/kg, iv administered using cassette dosing; type: ADME, organism-based; conditions: in vivo
Outline: (§3)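 Mouse PK by cassette dosing. The combined compounds were given orally at 2 μmol/kg and intravenously at 1 μmol/kg. PK parameters were derived from the plasma profiles.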

[9] = AUC in mouse at 2 umol/kg, po administered using cassette dosing; type: ADME, organism-based; conditions: in vivo; outline: as §3
[10] = Clearance in mouse at 2 umol/kg, po and 1 umol/kg, iv administered using cassette dosing; type: ADME, organism-based; conditions: in vivo; outline: as §3
[11] = Unbound clearance in mouse at 2 umol/kg, po and 1 umol/kg, iv administered using cassette dosing; type: ADME, organism-based; conditions: in vivo; outline: as §3
[12] = Volume of distribution at steady state in mouse at 2 umol/kg, po and 1 umol/kg, iv administered using cassette dosing; type: ADME, organism-based; conditions: in vivo, read-out: Vdss; outline: as §3
[13] = Half life in mouse at 2 umol/kg, po administered using cassette dosing; type: ADME, organism-based; conditions: in vivo; outline: as §3
[14] = Half life in mouse at 1 umol/kg, iv administered using cassette dosing; type: ADME, organism-based; conditions: in vivo; outline: as §3
[15] = Drug metabolism in human hepatocytes assessed as central triazolo-pyridine core derived metabolic soft spot formation by mass spectrometry; type: ADME, cell-based, Hepatocyte
[16] = Drug metabolism in human hepatocytes assessed as cyclopentyl derived oxidative adduct formation by mass spectrometry; type: ADME, cell-based, Hepatocyte

| Compound | CLH [1] | CLH [2] | fraction unbound [3] | fraction unbound [4] | solubility [5] | Papp A→B [6] | Papp B→A [7] | bioavailability [8] | AUC [9] | clearance [10] | CL free [11] | Vd [12] | half-life [13] | half-life [14] | further results |
| --- | --- | --- | --- | --- | --- | --- | --- | --- | --- | --- | --- | --- | --- | --- | --- |
| Cc1ccc(C(=O)Nc2cc(F)cc(CN3CCN(C(=O)C4CCCC4)[C@@H](C)C3)c2C)cn1 | 88 µL/min/mg | 110 µL/min/mg | 0.003 | 0.043 | 71 µM (≈ 32.1 µg/mL) | 40 ×10⁻⁶ cm/s | 55 ×10⁻⁶ cm/s | 48% | 0.49 µM·h | 33.3 mL/min/kg | 767 mL/min/kg | 1.6 L/kg | 0.7 h | 0.7 h |  |
| Cc1ccc(C(=O)Nc2cn3ncnc3c(CN3CCN(C(=O)C4CCC(F)(F)C4)[C@@H](C)C3)c2C)cn1 (stereo partly specified) | < 10 µL/min/mg |  |  |  |  |  |  |  |  |  |  |  |  |  |  |
| Cc1ccc(C(=O)Nc2cn3ncnc3c(CN3CCN(C(=O)c4ccccc4)[C@@H](C)C3)c2C)cn1 | 21 µL/min/mg |  |  |  |  |  |  |  |  |  |  |  |  |  |  |
| Cc1ccc(C(=O)Nc2cn3ncnc3c(CN3CCN(C(=O)C(C)C)[C@@H](C)C3)c2C)cn1 | 240 µL/min/mg |  |  |  |  |  |  |  |  |  |  |  |  |  |  |
| Cc1ccc(C(=O)Nc2cn3ncnc3c(O[C@H]3CCN(C(=O)CC(C(F)(F)F)C(F)(F)F)[C@@H](C)C3)c2C)cn1 | 10 µL/min/mg | 30 µL/min/mg | 0.082 | 0.135 | 170 µM (≈ 97.3 µg/mL) | 31 ×10⁻⁶ cm/s | 51 ×10⁻⁶ cm/s | 120% | 15 µM·h | 2.5 mL/min/kg | 18.3 mL/min/kg | 0.8 L/kg | 3.6 h | 3.9 h |  |
| Cc1ccc(C(=O)Nc2cn3ncnc3c(CN3CCN(C(=O)C4CCOCC4)[C@@H](C)C3)c2C)cn1 | < 10 µL/min/mg |  |  |  |  |  |  |  |  |  |  |  |  |  |  |
| Cc1ccc(C(=O)Nc2cn3ncnc3c(CN3CCN(C(=O)CCC(F)(F)F)[C@@H](C)C3)c2C)cn1 | < 10 µL/min/mg |  |  |  |  |  |  |  |  |  |  |  |  |  |  |
| Cc1ccc(C(=O)Nc2cn3ncnc3c(O[C@@H]3CCN(C(=O)CC(C(F)(F)F)C(F)(F)F)[C@@H](C)C3)c2C)cn1 | 28 µL/min/mg |  |  |  |  |  |  |  |  |  |  |  |  |  |  |
| Cc1ccc(C(=O)Nc2cn3ncnc3c(CN3CCN(C(=O)CC(C)C)[C@@H](C)C3)c2C)cn1 | 20 µL/min/mg |  |  |  |  |  |  |  |  |  |  |  |  |  |  |
| Cc1ccc(C(=O)Nc2cc3nncn3c(CN3CCN(C(=O)C4CCCC4)[C@@H](C)C3)c2C)cn1 | 59 µL/min/mg |  |  |  |  |  |  |  |  |  |  |  |  |  |  |
| Cc1ccc(C(=O)Nc2cn3ncnc3c(CN3CCN(C(=O)CC(C(F)(F)F)C(F)(F)F)[C@@H](C)C3)c2C)cn1 | < 10 µL/min/mg | < 10 µL/min/mg | 0.139 | 0.233 | 200 µM (≈ 114 µg/mL) | 9.6 ×10⁻⁶ cm/s | 36 ×10⁻⁶ cm/s | 110% | 2.3 µM·h | 18.3 mL/min/kg | 75 mL/min/kg | 1.1 L/kg | 1.1 h | 1 h |  |
| Cc1ccc(C(=O)Nc2cn3ncnc3c(CN3CCN(C(=O)C4CCCC4)[C@@H](C)C3)c2C)cn1 | 32 µL/min/mg | 11 µL/min/mg | 0.227 | 0.212 | 190 µM (≈ 90.4 µg/mL) | 2.5 ×10⁻⁶ cm/s | 46 ×10⁻⁶ cm/s | 47% | 0.84 µM·h | 18.3 mL/min/kg | 88.3 mL/min/kg | 0.77 L/kg | 1.2 h | 1.4 h | Drug metabolism [15]: Metabolite_Notdetected; Drug metabolism [16]: Metabolite_Detected |
